# What was measured:
# [1] = biological target: T1, Delta-type opioid receptor (Mus musculus, UniProt P32300); test: Displacement of [3H]DADLE at delta-opioid receptor
# [2] = biological target: T2, Kappa-type opioid receptor (Cavia porcellus, UniProt P41144); test: Displacement of [3H]U-69593 at opioid receptor kappa 1
# Mu-type opioid receptor [3] = biological target: T3, Mu-type opioid receptor (Rattus norvegicus, UniProt P33535); test: Displacement of [3H]DAMGO at mu-opioid receptor
# [4] = biological target: T1, Delta-type opioid receptor; test: Antagonist activity of compound on agonist stimulated [35S]GTP-gamma-S binding on delta-opioid receptor; assay type: functional
# Mus musculus [5] = species on record: Mus musculus; test: Percentage inhibition of contraction height in mouse vas deferens (MVD) at 1 uM; assay type: functional
# [6] = biological target: T2, Kappa-type opioid receptor; test: Antagonist activity of compound on U50,488H stimulated [35S]GTP-gamma-S binding to opioid receptor kappa 1; assay type: functional
# Cavia porcellus [7] = species on record: Cavia porcellus; test: Percentage inhibition of contraction height in guinea pig ileum longitudinal muscle myenteric plexus (GPI/LMMP) 1 uM; assay type: functional
# Method in brief: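 Agonist effect read in isolated guinea pig ileum longitudinal muscle/myenteric plexus preparation as percent inhibition of contraction height, at one test concentration.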
# Cavia porcellus [8] = species on record: Cavia porcellus; test: Antagonist activity of compound in GPI/LMMP tested with PL-017; assay type: functional
# Method in brief: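 Guinea pig ileum longitudinal muscle/myenteric plexus preparation. Antagonism is measured against the μ agonist PL-017 and expressed as Ke (nM). Agonist activity is recorded separately as percent inhibition of contraction height at a single stated concentration.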
# Mus musculus [9] = species on record: Mus musculus; test: Antagonist activity of compound in mouse vas deferens tested with DPDPE; assay type: functional
# Method in brief: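 Isolated mouse vas deferens. Antagonism is measured against the δ agonist DPDPE and expressed as Ke (nM). Agonist activity is recorded separately as percent inhibition of contraction height at a single stated concentration.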
# Mus musculus [10] = species on record: Mus musculus; test: Percentage inhibition of contraction height in mouse vas deferens (MVD) at 100 nM; assay type: functional
# Method in brief: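 Agonist effect read in isolated mouse vas deferens preparation as percent inhibition of contraction height, at one test concentration.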
# Mu-type opioid receptor [11] = biological target: T3, Mu-type opioid receptor; test: Antagonist activity of compound on agonist stimulated [35S]GTP-gamma-S binding on mu-opioid receptor; assay type: functional
# Mu-type opioid receptor [12] = biological target: T3, Mu-type opioid receptor; test: Antagonist activity of compound on DAMGO stimulated [35S]GTP-gamma-S binding to mu-opioid receptor; assay type: functional
# [13] = biological target: T1, Delta-type opioid receptor; test: Antagonist activity of compound on SNC 80 stimulated [35S]GTP-gamma-S binding to delta-opioid receptor; assay type: functional
# T1 sequence (P32300 whole entry): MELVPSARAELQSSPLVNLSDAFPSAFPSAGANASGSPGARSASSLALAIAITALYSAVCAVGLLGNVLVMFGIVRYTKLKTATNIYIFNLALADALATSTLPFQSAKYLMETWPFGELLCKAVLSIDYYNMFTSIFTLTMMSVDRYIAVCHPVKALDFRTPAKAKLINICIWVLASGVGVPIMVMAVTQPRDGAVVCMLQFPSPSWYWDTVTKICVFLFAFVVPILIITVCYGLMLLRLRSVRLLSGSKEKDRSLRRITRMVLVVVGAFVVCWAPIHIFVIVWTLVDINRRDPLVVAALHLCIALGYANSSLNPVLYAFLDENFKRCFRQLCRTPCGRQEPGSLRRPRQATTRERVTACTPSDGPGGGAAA
# T3 sequence (P33535 whole entry): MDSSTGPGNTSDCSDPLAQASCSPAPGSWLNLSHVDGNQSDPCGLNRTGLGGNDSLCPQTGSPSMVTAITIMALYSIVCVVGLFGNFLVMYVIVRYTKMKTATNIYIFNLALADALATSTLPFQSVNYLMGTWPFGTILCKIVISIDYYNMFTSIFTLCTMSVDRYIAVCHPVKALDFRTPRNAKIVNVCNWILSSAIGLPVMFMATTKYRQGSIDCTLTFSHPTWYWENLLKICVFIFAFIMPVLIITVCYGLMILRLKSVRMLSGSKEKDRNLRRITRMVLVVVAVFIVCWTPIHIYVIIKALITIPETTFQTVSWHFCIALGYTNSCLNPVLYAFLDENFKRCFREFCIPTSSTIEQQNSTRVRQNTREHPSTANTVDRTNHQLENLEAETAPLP
# T2 sequence (P41144 whole entry): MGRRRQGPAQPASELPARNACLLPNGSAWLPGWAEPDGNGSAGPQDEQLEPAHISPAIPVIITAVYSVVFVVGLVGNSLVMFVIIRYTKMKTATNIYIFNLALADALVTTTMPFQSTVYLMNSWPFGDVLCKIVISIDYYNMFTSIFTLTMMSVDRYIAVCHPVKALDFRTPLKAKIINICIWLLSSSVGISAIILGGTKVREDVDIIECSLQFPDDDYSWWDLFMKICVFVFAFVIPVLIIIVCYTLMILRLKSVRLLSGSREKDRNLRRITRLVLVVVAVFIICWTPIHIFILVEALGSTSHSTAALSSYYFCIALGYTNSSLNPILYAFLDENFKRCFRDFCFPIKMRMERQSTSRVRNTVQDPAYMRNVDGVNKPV
Structure (SMILES),Ki [1] [nM],Ki [2] [nM],Ki (Mu-type opioid receptor [3]) [nM],also measured
CC(C)N1CC[C@]23c4c5ccc(O)c4O[C@H]2c2[nH]c4ccccc4c2C[C@@]3(O)[C@H]1C5,33,6200,> 6600,
CCCCCCN1CC[C@]23c4c5ccc(O)c4O[C@H]2c2[nH]c4ccccc4c2C[C@@]3(O)[C@H]1C5,26,3100,4600,
CCCCCN1CC[C@]23c4c5ccc(O)c4O[C@H]2c2[nH]c4ccccc4c2C[C@@]3(O)[C@H]1C5,16,2000,2800,
CCCCCCCN1CC[C@]23c4c5ccc(O)c4O[C@H]2c2[nH]c4ccccc4c2C[C@@]3(O)[C@H]1C5,79,> 7000,4600,
Cl.Oc1ccc2c3c1O[C@H]1c4[nH]c5ccccc5c4C[C@@]4(O)[C@@H](C2)N(CC2CC2)CC[C@]314 [NALTRINDOLE HYDROCHLORIDE],0.22,30,,Ki [4]: 0.03 nM; inhibition at 1 µM (Mus musculus [5]): 16%; Ki [6]: 4.7 nM; Inhibition (Cavia porcellus [7]): 18%; Ke (Cavia porcellus [8]): 43 nM; Ke (Mus musculus [9]): 0.49 nM
CC(C)CCN1CC[C@]23c4c5ccc(O)c4O[C@H]2c2[nH]c4ccccc4c2C[C@@]3(O)[C@H]1C5,4.8,670,1300,
C/C=C/CN1CC[C@]23c4c5ccc(O)c4O[C@H]2c2[nH]c4ccccc4c2C[C@@]3(O)[C@H]1C5,7.4,960,1200,Ki [4]: 0.68 nM; Ki [6]: 118 nM; Inhibition (Cavia porcellus [7]): 22%; inhibition at 0.1 µM (Mus musculus [10]): 12%; Ki (Mu-type opioid receptor [11]): 30 nM; Ke (Cavia porcellus [8]): 5500 nM; Ke (Mus musculus [9]): 26 nM
CCCN1CC[C@]23c4c5ccc(O)c4O[C@H]2c2[nH]c4ccccc4c2C[C@@]3(O)[C@H]1C5,2,380,,
CC(C)=CCN1CC[C@]23c4c5ccc(O)c4O[C@H]2c2[nH]c4ccccc4c2C[C@@]3(O)[C@H]1C5,25,3200,2800,
CCCCN1CC[C@]23c4c5ccc(O)c4O[C@H]2c2[nH]c4ccccc4c2C[C@@]3(O)[C@H]1C5,8.4,900,1300,
CN1CC[C@]23c4c5ccc(O)c4O[C@H]2c2[nH]c4ccccc4c2C[C@@]3(O)[C@H]1C5 [OXYMORPHINDOLE],,,66,
CCN1CC[C@]23c4c5ccc(O)c4O[C@H]2c2[nH]c4ccccc4c2C[C@@]3(O)[C@H]1C5,5,3000,2500,Ki (Mu-type opioid receptor [12]): 290 nM; Ki [6]: > 1000 nM; Inhibition (Cavia porcellus [7]): 1.2%; inhibition at 0.1 µM (Mus musculus [10]): 9%; Ke (Cavia porcellus [8]): 96 nM; Ki [13]: 3.2 nM; Ke (Mus musculus [9]): 9.6 nM
CC(C)CN1CC[C@]23c4c5ccc(O)c4O[C@H]2c2[nH]c4ccccc4c2C[C@@]3(O)[C@H]1C5,3.8,650,2600,

# Source: ChEMBL document CHEMBL1134413, “Effect of N-alkyl and N-alkenyl substituents in noroxymorphindole, 17-substituted-6,7-dehydro-4,5alpha-epoxy-3,14-dihydroxy-6,7:2',3'-indolomorphinans, on opioid receptor affinity, selectivity, and efficacy” (J Med Chem, 2001)
